Laboratory results as given in PMC5013402 (BMJ Open Diabetes Research & Care, 2016).
Where two headings read alike, the source gives them in different places. Marks after values point to notes of the source that are not given here.

Tests used:
[1] = after subcutaneous injection; cited from earlier work
[2] = cited from earlier work; for Terminal clearance half-life from the lung: delivered as Technosphere inhaled insulin
[3] = assay type: in vivo, human (patients with type 1 or type 2 diabetes); conditions: serum, mean (SD), n=19
Procedure, shortened: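 Patients arrived fasting, with the morning prandial dose withheld; basal insulin or oral agents were taken as usual. Each inhaled their current individualized dose (range 15–90 units), then drank a standardized 540 kcal/67.5 g carbohydrate liquid meal. Serum was sampled at −30, 0, 5, 10, 15, 20, 30, 45, 60, 90, 120, 180 and 240 min. The challenge was repeated ≥15 to ≤45 days after symptom resolution, each patient serving as own control. Descriptive statistics.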

Molecule | Duration of action [1] [h] | Time to maximum concentration [1] [min] | Terminal clearance half-life from the lung [2] [h] | further results
insulin aspart | 3 to 5 | 50 to 120 | – | –
insulin: recombinant human insulin delivered as Technosphere inhaled insulin | – | – | ~1 | –
regular human insulin: regular human insulin given by subcutaneous injection | 5 to 8 | 80 to 120 | – | –
insulin lispro | 3 to 5 | 50 to 120 | – | –
O=C(O)/C=C/C(=O)NCCCC[C@@H]1NC(=O)[C@H](CCCCNC(=O)/C=C/C(=O)O)NC1=O [FDKP, fumaryl diketopiperazine] | – | – | ~1 | Excretion ([2]; after inhalation of Technosphere inhaled insulin): excreted unchanged in the urine; FDKP tmax ([3]; during URTI): 15.8 (26.2)† min; FDKP t½ ([3]; during URTI): 163.2 (35.5)† min; FDKP tmax ([3]; post-URTI): 15.5 (14.8)† min; FDKP t½ ([3]; post-URTI): 174.8 (79.0)† min
